The text below walks through data of article PMC2650427 (Bioconjugate chemistry, 2008).

Read-outs that look alike come from different tables or passages of the source. Marks after values point to notes of the source that are not given here.

The nature of data set [1]: Relaxivity. It is filed as physicochemical. Particulars: 100 mM phosphate buffer, pH 7.4, ambient temperature (~25 °C); saturation recovery; assessed in duplicate.
The conditions of data set [2]: cited from earlier work.
For data set [3] the following is noted: calculated at 25 °C; cited from earlier work.
Data set [4] can be described thus: Determination of τm by 17O transverse relaxation rate measurements. It is filed as physicochemical. The following applies: variable temperature 17O NMR at 54 MHz, 15–20 mM, pH 7.40; calculated at 25 °C.
Data set [5] relates to NIH/3T3 cells. The data set can be described thus: MR imaging and T1 analysis of labelled cells. It is filed as cell-based. The following applies: 1.0 mM, 4 h, washes at 1 hour intervals, T1-weighted, 14.1 T.
Data set [6] can be described thus: In vitro cleavage by disulfide exchange with GSH. It is filed as physicochemical. Particulars: 1.0 mM in DPBS, 37 °C, 4 h; GSH at 4 times the contrast agent; HPLC-MS ion count. The method, boiled down: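 Disulfide-linked Gd(III)-DTPA–octaarginine test compound was incubated with increasing GSH (0.25 to 4 equivalents) in 1.0 mM DPBS. Start times were staggered so each sample had 4 h at 37 °C before LC-MS. Separation used a C18 column (4.6 × 250 mm, 5 µm) at 1.0 mL/min with a water/MeCN gradient of 0–60% MeCN over 40 min. Total ion counts of the GSH-exchange product and of the starting material were compared.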

Consider `O=C([O-])CN1CCN(CC(=O)[O-])CCN(CC(=O)O)CCN(CC(=O)[O-])CC1.[Gd+3]` [Gd(III)-DOTA], for which, in data set [1], the “Relaxivity, 600 MHz (14.1 T)” value was 2.12 mM⁻¹ s⁻¹. Besides, the “q (number of bound water molecules)” value in data set [2] is 1.2 ^d. Further, in data set [3], the “τm (mean residence lifetime of coordinated water)” value was 243 ^e ns.

On to Gd(III)-DOTA-SS-Arg8 [compound 3], for which, in data set [1], the “Relaxivity, 600 MHz (14.1 T)” value came to 3.52 mM⁻¹ s⁻¹. Moreover, the “τm (mean residence lifetime of coordinated water)” value in data set [4] is listed as 840 ns. Besides, the “MR image intensity after leaching” value in data set [5] is given as “little loss of signal intensity”.

On to Gd(III)-DTPA-SS-Arg8 [compound 4], for which, in data set [1], the “Relaxivity, 600 MHz (14.1 T)” value was 3.46 mM⁻¹ s⁻¹. Also, in data set [4], the “τm (mean residence lifetime of coordinated water)” value is 1327 ns. Moreover, the “Completeness of disulfide cleavage at 4:1 GSH” value in data set [6] is “complete cleavage is not obtainable”. Also, the “MR image intensity after leaching” value in data set [5] was “little loss of signal intensity”.

On to `O=C([O-])CN(CCN(CC(=O)[O-])CC(=O)O)CCN(CC(=O)[O-])CC(=O)O.[Gd+3]` [Gd(III)-DTPA], for which the “Relaxivity, 600 MHz (14.1 T)” value in data set [1] was 2.09 mM⁻¹ s⁻¹. The “q (number of bound water molecules)” value in data set [2] is 1.2 ^d. Further, in data set [3], the “τm (mean residence lifetime of coordinated water)” value was 303 ^e ns.
